The species entered for test [1] is Rattus norvegicus. Briefly: Effects of N-acetyl-galactosamine on compound stimulated liver association of [125I]HDL measured in serum of rats. Format: functional. Put shortly:
(§1)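 Glycolipid mixed with [125I]LDL at 0.3 mg/mg apolipoprotein or with [125I]HDL at 1.0 mg/mg, then held 10 min at room temperature. The mixture was given intravenously at 50 μg apolipoprotein/kg to pentobarbital-anaesthetized male Wistar rats. N-acetylgalactosamine, N-acetylglucosamine (both 400 mg/kg) or PBS was preinjected 1 min before. At 5 min, TCA-precipitable serum radioactivity and liver-associated radioactivity were measured as % of dose. Mean ± SEM, 3–4 rats; Wilcoxon two-sample test.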

Test [2] is filed under the species Homo sapiens. As to the kind of experiment: Cholesterol in the Lipoprotein -deficient serum(LPDS) along with compound was measured in human serum. Format: functional. The method in brief:
(§2)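 Human serum (1.6 mL) mixed with 0.4 mL of a 10 mM glycolipid solution in PBS (2 mM final), or with PBS alone, for 10 min at room temperature. Density-gradient ultracentrifugation in KBr/NaCl then gave VLDL (d<1.006), LDL (1.006–1.063), HDL (1.063–1.210) and LPDS (d>1.210 g/mL) fractions. Each fraction was dialyzed against PBS and assayed for cholesterol and carbohydrate, reported as total μg per fraction.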

Test [3] is filed under the species Homo sapiens. Briefly: Carbohydrate in the Lipoprotein -deficient serum(LPDS) along with compound was measured in human serum. Format: functional. Put shortly:
as §2

For test [4], the species on record is Rattus norvegicus. Briefly: Effects of N-acetyl-glucosamine on compound stimulated liver association of [125I]HDL measured in liver of rats. It counts as functional. The method in brief: as §1
Test [5] is filed under the species Homo sapiens. As to the kind of experiment: Carbohydrate in the very low density lipoprotein (VLDL) along with compound was measured in human serum.
Test [6] is filed under the species Homo sapiens. As to the kind of experiment: Carbohydrate in the high density lipoprotein (HDL) along with compound was measured in human serum.
The species named for test [7] is Rattus norvegicus. Briefly: Effects of N-acetyl-galactosamine on compound stimulated liver association of [125I]LDL measured in liver of rats. Format: functional. The method in brief:
as §1

The species named for test [8] is Rattus norvegicus. As to the kind of experiment: Effects of N-acetyl-galactosamine on compound stimulated liver association of [125I]HDL measured in liver of rats. Format: functional. The method in brief: as §1
The species named for test [9] is Homo sapiens. Briefly: Cholesterol in the very low density lipoprotein (VLDL) along with compound was measured in human serum. It counts as functional. Put shortly:
as §2

For test [10], the species on record is Rattus norvegicus. Briefly: Effects of N-acetyl-glucosamine on compound stimulated liver association of [125I]LDL measured in liver of rats. Format: functional. The method in brief: as §1
The species entered for test [11] is Rattus norvegicus. Briefly: Effects of N-acetyl-glucosamine on compound stimulated liver association of [125I]HDL measured in preinjcted rats. Format: functional. Put shortly:
as §1

The species entered for test [12] is Homo sapiens. Briefly: Carbohydrate in the Total along with compound was measured in human serum. Format: functional. The method in brief:
as §2

For test [13], the species on record is Homo sapiens. Briefly: Cholesterol in the high density lipoprotein (HDL) along with compound was measured in human serum. Format: functional. Put shortly:
as §2

The species entered for test [14] is Homo sapiens. Briefly: Cholesterol in the Total along with compound was measured in human serum. Format: functional. Put shortly: as §2
The species entered for test [15] is Rattus norvegicus. As to the kind of experiment: Effects of N-acetyl-galactosamine on compound stimulated liver association of [125I]LDL measured in serum of rats. Format: functional. The method in brief: as §1
The species entered for test [16] is Homo sapiens. Briefly: Carbohydrate in the low density lipoprotein (LDL) along with compound was measured in human serum. Format: functional. Put shortly: as §2
Test [17] can be described thus: Ratio of carbohydrate in HDL to cholesterol level in HDL. It counts as functional. Put shortly:
(§3)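 Same serum incubation (2 mM final, 10 min, room temperature) and density-gradient fractionation into LDL and HDL. The ratio is μg carbohydrate per μg total cholesterol in each fraction. Values in parentheses compare the ratio with the PBS-only serum lipoproteins.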

A short description of test [18]: Ratio of carbohydrate in LDL to cholesterol level in LDL. Format: functional. Put shortly:
as §3

The species named for test [19] is Rattus norvegicus. As to the kind of experiment: Effects of N-acetyl-glucosamine on compound stimulated liver association of [125I]-LDL measured in serum of rats. It counts as functional. Put shortly:
as §1

The species entered for test [20] is Homo sapiens. Briefly: Carbohydrate in the very low density lipoprotein (VLDL) along with compound was measured in human serum. Format: functional. Put shortly: as §2
The species entered for test [21] is Homo sapiens. Briefly: Cholesterol in the low density lipoprotein (LDL) along with compound was measured in human serum. Format: functional. Put shortly: as §2
The species entered for test [22] is Homo sapiens. As to the kind of experiment: Carbohydrate in the high density lipoprotein (HDL) along with compound was measured in human serum. Format: functional. The method in brief: as §2

Regarding `CC(C)CCCC(C)C1CCC2C3CC=C4CC(OCCOCCOCCOCCOP(O)(=S)OCCO[C@@H]5O[C@H](CO)[C@H](O)[C@H](O)[C@H]5O)CCC4(C)C3CCC12C` (stereo not given in full), the Dose in [1] is 78.8%; in [4], 22.2%; in test [7], 5.1%; in test [8] it was 5.8%; in test [10], 61.6%; in test [11], 61.1%. The results for the Dose in test [15] and in test [19] were 92.2% and 29.3%, respectively. In addition, the Cholesterol in test [2] worked out at 70 µg; in test [9] it was 104 µg; in test [13], 627 µg; in test [14], 1850 µg; in test [21] it was 1048 µg. The Carbohydrate in test [3] worked out at 1710 µg; in test [5] it was 100 µg; in test [6], 500 µg; in test [12], 2790 µg; in test [16], 480 µg; in test [20], 100 µg. For the same compound, the Ratio in test [17] turned out to be 0.8; in test [18] it was 0.45.

For `CC(C)CCCC(C)C1CCC2C3CC=C4CC(OCCOCCOCCOCCOP(O)(=S)OCCOCCOCCSC5OC(CO)C(O)C(O)C5O)CCC4(C)C3CCC12C` (stereo not given), the Carbohydrate came to 390 µg in test [22]; 1720 µg in test [3]; 2730 µg in test [12]; 520 µg in test [16]; 100 µg in [20]. Further, the Cholesterol in test [2] is 66 µg; in [9], 101 µg; in test [13] it was 484 µg; in test [14], 1947 µg; in test [21], 1296 µg. Further, the Ratio in [17] was 0.81; in [18] it was 0.4.

Take `CC(C)CCCC(C)C1CCC2C3CC=C4CC(OCCOCCOCCOCCOP(O)(=S)OCCSC5OC(CO)C(O)C(O)C5O)CCC4(C)C3CCC12C` (stereo not given): the Cholesterol in [2] was 85 µg; in [9] it was 108 µg; in [13], 500 µg; in test [14] it was 1885 µg; in test [21], 1161 µg. Besides, the Carbohydrate in [3] worked out at 1590 µg; in test [6], 460 µg; in test [12], 2710 µg; in [16], 580 µg; in [20], 80 µg. Also, the Ratio in test [17] was 0.92; in [18] it was 0.5.

The values above are taken from ChEMBL document CHEMBL1125919, “Water-soluble cholesteryl-containing phosphorothioate monogalactosides: synthesis, properties, and use in lowering blood cholesterol by directing plasma lipoproteins to the liver” (1991).
